Laboratory results: ChEMBL document CHEMBL4808167, “Design, Synthesis, and Evaluation of Small Molecule Gαq/11 Protein Inhibitors for the Treatment of Uveal Melanoma” (J Med Chem, 2021)
Active and inactive are the calls of the source. The calls are words filed in the database; no cut-off is given here. Starred links: 1 amine or outer side, 2 acyl side, 3 side chain; linkers in the order of their positions; H or OH if unused. Positions of bridges follow the written chain, without caps; N, C: chain ends. Non-standard residues stand in square brackets, D forms with d. Residues, ends and D or L forms follow the SMILES beside them. *: point of attachment. Leu(3R-OH,Nα-propionyl) = CCC(=O)N[C@H](C(=O)*)[C@H](O)C(C)C; X1 = CC(C)[C@@H](O[*:3])[C@H](N[*:1])C(=O)[*:2]; NMeT = CN[C@H](C(=O)O)[C@@H](C)O; dPhLac = O=C(O)[C@H](O)Cc1ccccc1; NMeA = CN[C@@H](C)C(=O)O; NMeDha = C=C(NC)C(=O)O

Tests used:
GNAQ/GNA11 [1] = target: T1, GNAQ/GNA11 (Homo sapiens, UniProt P50148+P29992); assay: Inhibition of Galphaq/11 (unknown origin); type: protein assay
T1 sequence (P50148 whole entry): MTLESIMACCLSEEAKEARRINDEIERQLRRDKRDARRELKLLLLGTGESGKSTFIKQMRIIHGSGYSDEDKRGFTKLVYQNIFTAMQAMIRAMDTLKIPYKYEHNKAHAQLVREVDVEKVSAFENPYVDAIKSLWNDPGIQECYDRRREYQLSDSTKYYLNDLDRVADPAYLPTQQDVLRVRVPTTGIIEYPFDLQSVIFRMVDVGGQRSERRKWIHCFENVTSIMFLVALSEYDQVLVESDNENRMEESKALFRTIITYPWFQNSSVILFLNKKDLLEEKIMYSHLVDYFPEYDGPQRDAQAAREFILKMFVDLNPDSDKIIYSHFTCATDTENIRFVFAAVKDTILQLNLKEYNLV
T1 sequence (P29992 whole entry): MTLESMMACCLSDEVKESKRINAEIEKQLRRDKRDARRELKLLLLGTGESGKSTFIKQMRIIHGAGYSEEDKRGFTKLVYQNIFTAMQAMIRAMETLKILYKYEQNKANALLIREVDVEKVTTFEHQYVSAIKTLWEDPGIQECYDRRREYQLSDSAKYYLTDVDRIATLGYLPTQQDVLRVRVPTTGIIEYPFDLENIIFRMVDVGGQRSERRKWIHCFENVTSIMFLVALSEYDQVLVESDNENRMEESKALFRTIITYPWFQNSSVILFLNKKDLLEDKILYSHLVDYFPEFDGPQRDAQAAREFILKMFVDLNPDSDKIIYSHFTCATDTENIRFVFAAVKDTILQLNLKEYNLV
In short: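 Carbachol-stimulated IP₁ accumulation in CHO cells stably expressing the M₁ receptor, read by HTRF. Cells (2 × 10⁴/well) in assay buffer with 0.2% BSA were preincubated with compound for 1 h at 37 °C. Carbachol (final 9 μM, ~EC₈₀) was then added with LiCl (final 20 mM) for 1 h at 37 °C plus 1 h at room temperature. Values are % inhibition at 10 μM or IC₅₀, three independent experiments.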

921 [2] = assay: Inhibition of cell migration in human 921 cells at 15 uM incubated for 48 hrs by transwell migration assay; type: functional, cell-based
In short: (§1)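 92.1 or MP41 cells (1 × 10⁴/well) seeded in serum-free medium in the upper transwell chamber, with 20% FBS medium below. Left overnight, then treated 48 h. Non-migrated cells swabbed off; cells on the lower side stained with crystal violet 30 min and counted by light microscopy (×40 for migration, ×100 for invasion). Mean ± SD, n = 3.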

MP41 [3] = assay: Inhibition of cell migration in human MP41 cells at 15 uM incubated for 48 hrs by transwell migration assay; type: functional, cell-based
In short: (§2)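 Transwell migration: 92.1 and MP41 cells (RPMI-1640, 10% FBS) seeded 1 × 10⁴/well in upper chamber in serum-free medium, 20% FBS medium below; overnight at 37 °C, then compound for 48 h. Non-migrated cells swabbed off; lower cells crystal violet-stained 30 min, counted by light microscopy. Mean SD of three independent experiments.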

[4] = target: T2, GNAQ/GNA11 (Homo sapiens) (UniProt P50148+P29992); assay: Binding affinity to Galphaq/11 (unknown origin) expressed in HEK293 cells cotransfected with AT1R/Galphaq-RLuc8/ Ggamma2-venus/Gbeta1 assessed as inhibition of Ang-II induced-BRET signal at 100 uM preincubated for 1 hr followed by Ang-II addition by BRET assay; type: cell-based
In short: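 HEK293 cells transiently transfected with AT₁R, Gαq-RLuc8, Gγ2-Venus and untagged Gβ1. Replated 24 h later, washed with HBS, starved 10 min, then pretreated with compound for 1 h at 37 °C. AngII added, followed by coelenterazine. BRET ratio taken as Venus emission (520−570 nm) over RLuc8 emission (370−480 nm). Mean ± SD, n = 3.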

921 [5] = assay: Inhibition of cell invasion in human 921 cells at 5 to 15 uM incubated for 48 hrs by transwell assay; type: functional, cell-based; details: dose 5-15 µM; in short: as §1
MP41 [6] = assay: Inhibition of cell migration in human MP41 cells at 30 uM incubated for 48 hrs by Transwell migration assay; type: functional, cell-based; in short: as §2
[7] = target: T2, GNAQ/GNA11 (Homo sapiens); assay: Inhibition of Galphaq/11 (unknown origin) expressed in CHO cells coexpressing M1 receptor assessed as reduction in carbachol-induced IP1 accumulation at 10 uM preincubated for 1 hr followed by carbachol stimulation and measured after 1 hr by HTRF assay relative to control; type: cell-based; details: time 2.0 hrs
MP41 [8] = assay: Inhibition of cell invasion in human MP41 cells at 5 to 15 uM incubated for 48 hrs by transwell assay; type: functional, cell-based; details: dose 5-15 µM; in short: as §1
[9] = Antiproliferative activity against human MP41 cells assessed as inhibition of cell growth after 72 hrs by CCK8 assay; type: functional, cell-based; details: MP41, 72 h
In short: (§3)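 92.1 or MP41 cells in RPMI-1640 with 10% FBS were seeded at 3 × 10³ cells/well. Exposed to serial concentrations for 72 h at 37 °C, 5% CO₂. CCK-8 added for 1−4 h, absorbance read at 450 nm. IC₅₀ from concentration−response curve fit, mean ± SD.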

[10] = target: T2, GNAQ/GNA11 (Homo sapiens); assay: Inhibition of Galphaq/11 (unknown origin) expressed in HEK293 cells cotransfected with AT1R assessed as inhibition of Ang-II induced calcium release at 100 uM preincubated for 30 mins followed by Ang-II addition by Fluo-4AM dye based fluorescence assay; type: cell-based
In short: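 HEK293 cells transfected with AT₁R, washed in HBSS with 0.1% BSA and loaded with Fluo-4 AM for 1 h at 37 °C. Washed, then pretreated with compound at 100 μM for 30 min. AngII at varying concentrations added 20 s into the fluorescence recording. Mean ± SD, n = 3.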

[11] = Antiproliferative activity against human 92.1 cells assessed as inhibition of cell growth after 72 hrs by CCK8 assay; type: functional, cell-based; details: Homo sapiens, 921, 72 h; in short: as §3
CHO [12] = assay: Cytotoxicity against chinese hamster CHO cells overexpressing M1 receptor assessed as cell viability at 1.25 to 20 uM after 2 to 24 hrs by CCK8 assay; type: cell-based, Cricetulus griseus; details: dose lower 1.25 µM, time lower 2 hrs, dose upper 20 µM, time upper 24 hrs
In short: (§4)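 CHO cells stably expressing the M₁ receptor were treated with a range of compound concentrations for 2 h or 24 h. Viability measured by CCK-8 and given as percentage. Mean ± SD of three independent experiments.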

[13] = Antitumor activity against human MP41 cells xenografted in nude BALB/c mouse assessed as tumor growth inhibition at 10 mg/kg, ip administered for once daily for 21 days and measured every 3 days; type: functional; details: 504 h, time 21 day, read-out: TGI
In short: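 MP41 tumours were passaged subcutaneously mouse-to-mouse in nude BALB/c mice (6−8 weeks, 20−25 g). Tertiary recipients randomized, n = 8/group, given 10 or 30 (mg/kg)/d ip or vehicle for 21 days. Tumour size (V = A × B² × π/6, caliper) and body weight taken every 3 days; tumours excised and weighed on day 22. TGI computed versus the vehicle group.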

CHO [14] = assay: Cytotoxicity against chinese hamster CHO cells overexpressing M1 receptor assessed as cell viability at 5 uM after 2 hrs by CCK8 assay; type: cell-based, Cricetulus griseus; in short: as §4
CHO [15] = assay: Induction of morphological changes in chinese hamster CHO cells overexpressing M1 receptor at 10 to 20 uM after 2 hrs by light microscopic analysis; type: cell-based, Cricetulus griseus; details: dose 10-20 µM
In short: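 CHO-M₁ cells were treated with compound at 10 or 20 μM for 2 h, and changes in cell morphology were examined by microscopy.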

GNAQ/GNA11 [16] = target: T1, GNAQ/GNA11; assay: Inhibition of Galphaq/11 (unknown origin) expressed in CHO cells coexpressing M1 receptor assessed as reduction in carbachol-induced IP1 accumulation preincubated for 1 hr followed by carbachol stimulation and measured after 1 hr by HTRF assay; type: cell-based

Row | SMILES | IC50 (GNAQ/GNA11 [1]) [µM] | inhibition 921 [2] | inhibition (MP41 [3]) | Activity [4] | inhibition 921 [5] | inhibition (MP41 [6]) | inhibition [7] [%] | inhibition (MP41 [8]) | IC50 [9] [µM] | Activity [10] | IC50 [11] [µM] | Activity (CHO [12]) | inhibition in vivo at 10 mg/kg [13] [%] | Activity (CHO [14]) | Activity (CHO [15]) | IC50 (GNAQ/GNA11 [16]) [µM]
1 | C=C1C(=O)N[C@@H](C)C(=O)N(C)[C@@H](C)C(=O)N[C@@H]([C@H](OC(=O)[C@@H](NC(=O)CC)[C@H](O)C(C)C)C(C)C)C(=O)N(C)[C@@H]([C@@H](C)OC)C(=O)O[C@H](C(C)C)[C@H](NC(C)=O)C(=O)O[C@H](Cc2ccccc2)C(=O)N1C (Ac-[X1][dPhLac][NMeDha]A[NMeA][X1](Leu(3R-OH,Nα-propionyl))[NMeT](Me); ester 1-C) | 0.032 |  |  |  |  |  |  |  |  |  |  |  |  |  |  | 
2 | N[C@@H](CS)C(=O)N1CCn2cc(-c3ccccc3)nc2[C@@H]1CC1CCCCC1 |  | Active | Active | Active | Active | Active | 32.6 | Active | 2.3 | inactive | 4.8 |  |  |  |  | 
3 | N[C@H](CSSC[C@@H](N)C(=O)N1CCn2cc(-c3ccccc3)nc2[C@@H]1CC1CCCCC1)C(=O)N1CCn2cc(-c3ccccc3)nc2[C@@H]1CC1CCCCC1 |  | Active | Active | Active | Active | Active | 25.8 | Active | 10.5 | inactive | 6.8 | Toxic | 35.9 | Toxic | Toxic | 
4 | N[C@@H](Cc1ccc(O)cc1)C(=O)N1CCn2cc(-c3ccccc3)nc2[C@@H]1CC1CCCCC1 |  |  |  |  |  |  | 34 |  | 22.6 |  | 10.7 |  |  |  |  | 48.6
